Measurements as given in the M2OR odorant receptor database.

Tests used:
Conditions in all cases: stereoisomer not certain
[1] = target: T1, UniProt E9PVX1
T1 sequence (whole entry): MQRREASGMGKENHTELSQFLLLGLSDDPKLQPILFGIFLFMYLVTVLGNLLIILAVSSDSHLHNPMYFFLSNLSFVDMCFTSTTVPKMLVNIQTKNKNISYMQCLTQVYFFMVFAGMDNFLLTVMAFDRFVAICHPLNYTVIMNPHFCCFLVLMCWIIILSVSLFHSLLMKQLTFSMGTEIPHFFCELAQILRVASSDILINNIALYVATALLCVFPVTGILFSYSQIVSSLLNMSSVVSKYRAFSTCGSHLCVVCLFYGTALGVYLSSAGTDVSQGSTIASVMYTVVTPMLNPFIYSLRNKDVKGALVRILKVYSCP
Outline: (§1)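 Each entry records the cell line, G-protein, co-transfected protein and tags used. Methods varied with the source, often transient luciferase assays in mammalian cell lines. A receptor–molecule pair is called responsive (active) if the original authors judged its signal statistically different from baseline and non-responsive (inactive) otherwise.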

[2] = target: T2, UniProt E9PZ66
T2 sequence (whole entry): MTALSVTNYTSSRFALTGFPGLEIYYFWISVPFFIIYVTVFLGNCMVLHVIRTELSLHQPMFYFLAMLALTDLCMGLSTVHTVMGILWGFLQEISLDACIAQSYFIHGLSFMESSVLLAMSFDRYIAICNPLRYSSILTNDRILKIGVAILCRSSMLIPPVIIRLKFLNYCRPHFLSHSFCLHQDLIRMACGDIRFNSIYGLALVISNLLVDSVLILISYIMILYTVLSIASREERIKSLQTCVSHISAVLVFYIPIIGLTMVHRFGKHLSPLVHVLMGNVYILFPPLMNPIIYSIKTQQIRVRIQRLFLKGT
Outline: as §1

[3] = target: T3, UniProt E9Q4X7
T3 sequence (whole entry): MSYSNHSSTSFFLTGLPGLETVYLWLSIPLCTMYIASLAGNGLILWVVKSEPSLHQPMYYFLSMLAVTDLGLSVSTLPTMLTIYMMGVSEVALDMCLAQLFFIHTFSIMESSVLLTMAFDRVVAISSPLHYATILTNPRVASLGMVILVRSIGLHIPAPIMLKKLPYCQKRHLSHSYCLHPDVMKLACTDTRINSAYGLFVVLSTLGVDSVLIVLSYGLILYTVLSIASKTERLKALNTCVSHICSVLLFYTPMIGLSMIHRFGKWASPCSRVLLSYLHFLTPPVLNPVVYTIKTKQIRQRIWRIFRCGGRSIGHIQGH
Outline: as §1

[4] = target: T4, UniProt E9Q546
T4 sequence (whole entry): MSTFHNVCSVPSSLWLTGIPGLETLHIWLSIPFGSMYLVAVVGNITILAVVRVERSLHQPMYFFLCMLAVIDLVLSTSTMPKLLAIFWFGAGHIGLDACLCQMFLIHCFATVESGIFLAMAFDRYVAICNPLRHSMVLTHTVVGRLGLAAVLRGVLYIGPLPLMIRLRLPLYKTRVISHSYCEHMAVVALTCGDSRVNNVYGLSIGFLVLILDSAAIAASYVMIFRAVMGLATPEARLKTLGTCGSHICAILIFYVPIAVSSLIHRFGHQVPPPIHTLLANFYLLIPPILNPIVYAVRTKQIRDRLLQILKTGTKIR
Outline: as §1

[5] = target: T5, UniProt E9Q6Z7
T5 sequence (whole entry): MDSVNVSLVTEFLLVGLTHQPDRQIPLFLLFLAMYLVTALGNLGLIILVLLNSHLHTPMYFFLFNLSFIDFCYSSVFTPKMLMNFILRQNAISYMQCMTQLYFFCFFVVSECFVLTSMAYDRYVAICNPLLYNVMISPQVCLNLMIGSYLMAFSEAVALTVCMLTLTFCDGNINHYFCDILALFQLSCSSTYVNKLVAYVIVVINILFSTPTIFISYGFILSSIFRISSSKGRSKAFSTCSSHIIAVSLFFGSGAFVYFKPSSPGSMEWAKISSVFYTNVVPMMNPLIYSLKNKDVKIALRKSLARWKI
Outline: as §1

[6] = target: T6, UniProt L7MU75
T6 sequence (whole entry): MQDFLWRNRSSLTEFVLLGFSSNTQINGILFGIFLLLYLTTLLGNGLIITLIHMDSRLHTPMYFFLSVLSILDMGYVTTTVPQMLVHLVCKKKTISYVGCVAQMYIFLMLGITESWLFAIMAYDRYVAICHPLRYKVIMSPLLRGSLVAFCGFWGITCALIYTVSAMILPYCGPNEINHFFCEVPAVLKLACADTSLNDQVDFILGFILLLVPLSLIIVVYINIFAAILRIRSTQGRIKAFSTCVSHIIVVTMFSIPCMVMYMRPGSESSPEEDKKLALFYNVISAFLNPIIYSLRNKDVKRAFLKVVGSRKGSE
Outline: as §1

[7] = target: T7, UniProt B2RVX8
T7 sequence (whole entry): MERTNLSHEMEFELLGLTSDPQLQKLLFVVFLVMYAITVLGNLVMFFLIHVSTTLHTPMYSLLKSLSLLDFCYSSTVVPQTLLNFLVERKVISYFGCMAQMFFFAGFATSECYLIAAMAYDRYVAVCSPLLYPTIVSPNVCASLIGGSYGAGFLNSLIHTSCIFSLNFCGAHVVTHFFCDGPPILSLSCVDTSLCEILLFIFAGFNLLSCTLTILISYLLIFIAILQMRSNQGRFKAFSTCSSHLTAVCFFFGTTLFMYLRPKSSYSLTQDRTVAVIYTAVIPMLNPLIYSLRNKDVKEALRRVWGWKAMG
Outline: as §1

[8] = target: T8, UniProt K7N609
T8 sequence (whole entry): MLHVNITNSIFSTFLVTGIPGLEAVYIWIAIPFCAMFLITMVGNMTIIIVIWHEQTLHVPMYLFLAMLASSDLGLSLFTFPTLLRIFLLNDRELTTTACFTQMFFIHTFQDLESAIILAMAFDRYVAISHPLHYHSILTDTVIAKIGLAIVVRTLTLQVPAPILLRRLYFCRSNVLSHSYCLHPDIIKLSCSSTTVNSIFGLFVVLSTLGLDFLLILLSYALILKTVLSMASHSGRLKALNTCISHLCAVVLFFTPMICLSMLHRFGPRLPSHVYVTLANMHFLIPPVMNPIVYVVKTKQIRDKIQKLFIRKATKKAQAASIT
Outline: as §1

[9] = target: T9, UniProt E9Q9Z6
T9 sequence (whole entry): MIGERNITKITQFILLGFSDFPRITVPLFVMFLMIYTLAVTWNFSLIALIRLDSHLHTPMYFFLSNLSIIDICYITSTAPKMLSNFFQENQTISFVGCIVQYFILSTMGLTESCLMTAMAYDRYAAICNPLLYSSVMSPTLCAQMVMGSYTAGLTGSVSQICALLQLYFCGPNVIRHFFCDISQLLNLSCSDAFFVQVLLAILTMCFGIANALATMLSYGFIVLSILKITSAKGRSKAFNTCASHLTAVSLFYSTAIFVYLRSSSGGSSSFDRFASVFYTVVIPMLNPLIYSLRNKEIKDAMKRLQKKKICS
Outline: as §1

[10] = target: UniProt E9PXN3
Sequence of UniProt E9PXN3 (E9PXN3 as listed by the source): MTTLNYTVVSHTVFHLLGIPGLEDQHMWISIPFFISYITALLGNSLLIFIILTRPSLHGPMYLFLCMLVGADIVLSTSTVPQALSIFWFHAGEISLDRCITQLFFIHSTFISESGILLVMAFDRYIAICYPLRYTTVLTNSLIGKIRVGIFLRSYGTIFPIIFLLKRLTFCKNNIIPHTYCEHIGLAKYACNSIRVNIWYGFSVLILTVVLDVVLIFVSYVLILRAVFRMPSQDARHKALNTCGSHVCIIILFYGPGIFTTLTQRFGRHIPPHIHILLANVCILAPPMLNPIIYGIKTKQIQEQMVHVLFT
Outline: as §1

Measured: odorant receptor agonist call

OCc1ccc2c(c1)OCO2
inactive: [1] | [2] | [3] | [4] | [5] | [6]

C=CCOC(=O)Cc1ccccc1
inactive: [7] | [1] | [2] | [3] | [4] | [5] | [8] | [6]

CCC1CCC(=O)O1 (configuration not stated)
inactive: [7] | [4] | [8] | [6]

COc1ccc(C=O)cc1
inactive: [1] | [2] | [3] | [4] | [5] | [6]

O=Cc1ccc2c(c1)OCO2
inactive: [1] | [2] | [3] | [4] | [5]

CCCCC(Br)C(=O)O (configuration not stated)
inactive: [1] | [2] | [3] | [4] | [5] | [6]

CC(=O)c1cc(C(C)(C)C)cc2c1CCC2(C)C
inactive: [9]

C=CCc1ccccc1
inactive: [7] | [4] | [8]

Cc1c([N+](=O)[O-])c(C)c([N+](=O)[O-])c(C(C)(C)C)c1[N+](=O)[O-]
active: [9]

CCCCCCC(Br)C(=O)O (configuration not stated)
inactive: [1] | [2] | [3] | [4] | [5] | [6]

O=C(O)CCCCCCCBr
inactive: [10]

CC(=O)c1cc2c(cc1C)C(C)(C)C(C)CC2(C)C (configuration not stated)
active: [9]

O=c1cc(O)c2ccccc2o1
inactive: [7] | [1] | [2] | [3] | [4] | [5] | [8] | [6]

O=CC=Cc1ccccc1
inactive: [1] | [2] | [3] | [4] | [5] | [6]

O=Cc1ccccc1
inactive: [1] | [2] | [3] | [4] | [5]

CSSC
inactive: [1] | [2] | [3] | [4] | [5] | [6]

C=C(C)C1CC=C(C=O)CC1 (configuration not stated)
inactive: [1] | [2] | [3] | [4] | [5] | [6]

CC(C=O)Cc1ccc2c(c1)OCO2 (configuration not stated)
inactive: [1] | [2] | [3] | [4] | [5] | [6]

Oc1ccccc1Br
inactive: [1] | [2] | [3] | [4] | [5] | [6]

Cc1ccc(OC(=O)Cc2ccccc2)cc1
inactive: [1] | [2] | [3] | [4] | [5] | [6]
